Measurements from ChEMBL document CHEMBL1142116, “Mixed lignan-neolignans from Tarenna attenuata” (J Nat Prod, 2007).

What was measured:
Format in all cases: functional
[1] = tested on: Radical scavenging activity; experiment: Antioxidant effect assessed as DPPH radical scavenging activity
Procedure, shortened: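 Compound at five concentrations (0.16–100.0 µM) mixed 1:1 with 0.1 mM DPPH in EtOH, 30 min at 37 °C, absorbance at 517 nm. Scavenging % = (Acontrol − Asample)/Acontrol × 100; IC50 from concentration series.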

[2] = tested on: PC-12; experiment: Antioxidant effect against hydrogen peroxide-induced impairment in PC12 cells assessed as cell viability at 0.4 uM by MTT assay relative to control; settings: Rattus norvegicus, read-out: Activity
Procedure, shortened: (§1)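 PC12 cells seeded in RPMI 1640 with 10% newborn bovine serum; after 24 h, compound (0.4–50 µM) added together with freshly prepared H2O2 (0.2 mM final) in PBS for 1 h. Then MTT (0.5 mg/mL in PBS) for 4 h, lysis with 5% i-BuOH/10% SDS/0.004% HCl overnight, OD 570 nm; viability as % of untreated control; n = 5, mean ± SD.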

[3] = tested on: PC-12; experiment: Antioxidant effect against hydrogen peroxide-induced impairment in PC12 cells assessed as cell viability at 2 uM by MTT assay relative to control; settings: Rattus norvegicus, read-out: Activity; procedure, shortened: as §1
[4] = tested on: PC-12; experiment: Antioxidant effect against hydrogen peroxide-induced impairment in PC12 cells assessed as cell viability at 10 uM by MTT assay relative to control; settings: Rattus norvegicus, read-out: Activity; procedure, shortened: as §1
[5] = tested on: PC-12; experiment: Antioxidant effect against hydrogen peroxide-induced impairment in PC12 cells assessed as cell viability at 50 uM by MTT assay relative to control; settings: Rattus norvegicus, read-out: Activity; procedure, shortened: as §1

| SMILES | IC50 [1] | viability at 0.4 µM [2] | viability at 2 µM [3] | viability at 10 µM [4] | viability at 50 µM [5] |
| --- | --- | --- | --- | --- | --- |
| COc1cc(C(O)C(CO)Oc2c(OC)cc([C@@H]3Oc4c(OC)cc(/C=C/C=O)cc4[C@H]3CO)cc2OC)ccc1O (stereo not given in full) | 147 µM | 56.9% | 56.8% | 62.6% | 64.8% |
| CCOC(c1ccc(O)c(OC)c1)C(O)CO (stereo not given) | 132 µM | 54.1% | 54.9% | 56.8% | 57.3% |
| COc1cc([C@H](O)[C@@H](CO)Oc2c(OC)cc([C@@H]3OC[C@@H]4[C@H]3CO[C@H]4c3cc(OC)c(O[C@H](CO)[C@@H](O)c4cc(OC)c(O)c(OC)c4)c(OC)c3)cc2OC)ccc1O | 87 µM | 51.9% | 54.3% | 54.7% | 54.1% |
| COc1cc(C(O)C(CO)Oc2ccc(C(O)C(CO)Oc3c(OC)cc([C@@H]4Oc5c(OC)cc(/C=C/C=O)cc5[C@H]4CO)cc3OC)cc2OC)ccc1O (stereo not given in full) | 201 µM | 52.8% | 47.9% | 64.4% | 55.9% |
| COc1cc(C(O)C(CO)Oc2c(OC)cc(C(O)C(CO)Oc3c(OC)cc([C@@H]4Oc5c(OC)cc(/C=C/C=O)cc5[C@H]4CO)cc3OC)cc2OC)ccc1O (stereo not given in full) | 127 µM | 50.3% | 54.7% | 55.2% | 51% |
| COc1cc(C(O)C(CO)Oc2c(OC)cc([C@@H]3OC[C@@H]4C(=O)OC[C@@H]43)cc2OC)ccc1O (stereo not given in full) | 72 µM | 59.3% | 61.8% | 59.4% | 45.7% |

Now those with a lower IC50 [1], led by results:

| IC50 [1] | SMILES | viability at 0.4 µM [2] | viability at 2 µM [3] | viability at 10 µM [4] | viability at 50 µM [5] |
| --- | --- | --- | --- | --- | --- |
| 45 µM | COc1cc2c(c(OC)c1O)[C@@H](CO)[C@@H](c1cc(OC)c(OC)c(OC)c1)O2 | 61.4% | 58% | 58.2% | 55% |
| 55 µM | COc1cc([C@H](O)[C@@H](CO)Oc2c(OC)cc([C@@H]3OC[C@@H]4[C@H]3CO[C@H]4c3cc(OC)c(O[C@H](CO)[C@@H](O)c4ccc(O)c(OC)c4)c(OC)c3)cc2OC)ccc1O | 52.2% | 53.2% | 54.3% | 55.3% |
| 27 µM | CC1=NN(c2ccccc2)C(=O)C1 [EDARAVONE] | 55.5% | 53.1% | 47.8% | 25.6% |
